Laboratory results from ChEMBL document CHEMBL4270522, “Halogenated trimethoprim derivatives as multidrug-resistant Staphylococcus aureus therapeutics” (Bioorg Med Chem, 2018).
Values after ≈ are worked out from the molar mass of the structure shown.

Legend:
Staphylococcus aureus [1] = test: Potentiation of sulfamethoxazole-mediated antibacterial activity against methicillin-resistant Staphylococcus aureus USA300 assessed as sulfamethoxazole MIC after 20 hrs by CLSI microdilution assay (reference value: 100 microg/ml); format: functional; conditions: USA300, 20 h
Staphylococcus aureus [2] = test: Bactericidal activity against methicillin-resistant Staphylococcus aureus USA300 preincubated for 20 hrs followed by agar plating and measured after 18 to 20 hrs; format: functional
Summary of the method: (§1)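 MBC taken from broth microdilution (final about 10^5 CFU/mL, Mueller-Hinton broth, 37 °C for 20 h). Clear wells (basal optical density) were spread on TSA plates and incubated at 37 °C for 18–20 h. The lowest concentration giving no colonies is reported. At least triplicate.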

Staphylococcus aureus [3] = test: Antibacterial activity against methicillin-resistant Staphylococcus aureus USA300 at 5 ug after 18 to 20 hrs by CLSI disk diffusion assay; format: functional; conditions: read-out: DIZ
Summary of the method: (§2)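 Disk diffusion on 4 mm Mueller-Hinton agar swabbed with about 10^8 CFU/mL suspension in PBS; 6 mm paper disk loaded with 5 µg compound in DMSO; 37 °C ambient air for 18–20 h; diameter of the complete inhibition zone measured in mm with callipers from the plate back; at least three independent experiments, mean with standard error; 6 mm means no inhibition.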

Staphylococcus aureus [4] = test: Bactericidal activity against methicillin-susceptible Staphylococcus aureus ATCC 29213 preincubated for 20 hrs followed by agar plating and measured after 18 to 20 hrs; format: functional
Summary of the method: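 Broth microdilution per CLSI guideline. Compounds diluted 2-fold in MHB from 100 mM DMSO stocks. Inoculum ~10^5 CFU/mL final, from overnight TSB culture diluted in PBS. Plates incubated at 37 °C. Wells without growth by optical density spread on TSA and incubated at 37 °C. MBC is the lowest concentration giving no colonies. At least triplicate.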

Staphylococcus aureus [5] = test: Antibacterial activity against methicillin-resistant Staphylococcus aureus USA300 after 20 hrs by CLSI microdilution assay; format: functional; conditions: USA300, 20 h
Staphylococcus aureus [6] = test: Bactericidal activity against hospital-associated methicillin-resistant Staphylococcus aureus COL preincubated for 20 hrs followed by agar plating and measured after 18 to 20 hrs; format: functional; summary of the method: as §1
Staphylococcus aureus [7] = test: Synergistic antibacterial activity against methicillin-susceptible Staphylococcus aureus ATCC 29213 in presence of sulfamethoxazole after 20 hrs by broth microdilution-based checkerboard titration assay; format: functional
Staphylococcus aureus [8] = test: Synergistic antibacterial activity against hospital-associated methicillin-resistant Staphylococcus aureus COL in presence of sulfamethoxazole after 20 hrs by broth microdilution-based checkerboard titration assay; format: functional
Staphylococcus aureus [9] = test: Antibacterial activity against hospital-associated methicillin-resistant Staphylococcus aureus COL after 20 hrs by CLSI microdilution assay; format: functional
Staphylococcus aureus [10] = test: Potentiation of sulfamethoxazole-mediated antibacterial activity against hospital-associated methicillin-resistant Staphylococcus aureus COL assessed as sulfamethoxazole MIC after 20 hrs by CLSI microdilution assay (reference value: 200 microg/ml); format: functional
Staphylococcus aureus [11] = test: Synergistic antibacterial activity against methicillin-resistant Staphylococcus aureus USA300 in presence of sulfamethoxazole after 20 hrs by broth microdilution-based checkerboard titration assay; format: functional
Staphylococcus aureus [12] = test: Antibacterial activity against methicillin-susceptible Staphylococcus aureus ATCC 25923 at 5 ug after 18 to 20 hrs by CLSI disk diffusion assay; format: functional; conditions: read-out: DIZ
Summary of the method: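 Mueller-Hinton agar, 4 mm deep, swabbed with PBS-diluted overnight TSB culture (~10^8 CFU/mL). Paper disk (6 mm) loaded with compound in DMSO, incubated 37 °C in ambient air. Complete inhibition zone diameter read from plate back with callipers; 6 mm means no inhibition. At least three independent experiments, mean with standard error.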

Staphylococcus aureus [13] = test: Antibacterial activity against hospital-associated methicillin-resistant Staphylococcus aureus COL at 5 ug after 18 to 20 hrs by CLSI disk diffusion assay; format: functional; conditions: read-out: DIZ; summary of the method: as §2
A549 = test: Cytotoxicity against human A549 cells after 24 to 48 hrs by fluorescence-based assay; format: cell-based
Summary of the method: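 A549 cells, ~10^4 per well in DMEM, given 2-fold serial dilutions of compound (DMSO stock diluted in DMEM). Incubated at 37 °C, 5% CO2. PrestoBlue added for 1 h, then fluorescence read at excitation 535 nm and emission 610 nm as a measure of viable cells.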

Staphylococcus aureus [14] = test: Synergistic antibacterial activity against methicillin-resistant Staphylococcus aureus USA300 assessed as fractional inhibitory concentration index in presence of sulfamethoxazole after 18 hrs by broth microdilution-based checkerboard titration assay; format: functional
Staphylococcus aureus [15] = test: Antibacterial activity against methicillin-susceptible Staphylococcus aureus ATCC 29213 after 20 hrs by CLSI microdilution assay; format: functional; conditions: ATCC 29213, 20 h
Staphylococcus aureus [16] = test: Potentiation of sulfamethoxazole-mediated antibacterial activity against methicillin-susceptible Staphylococcus aureus ATCC 29213 assessed as sulfamethoxazole MIC after 20 hrs by CLSI microdilution assay (reference value: 100 microg/ml); format: functional; conditions: ATCC 29213, 20 h
Staphylococcus aureus [17] = test: Synergistic antibacterial activity against methicillin-susceptible Staphylococcus aureus ATCC 29213 assessed as fractional inhibitory concentration index in presence of sulfamethoxazole after 18 hrs by broth microdilution-based checkerboard titration assay; format: functional
Staphylococcus aureus [18] = test: Synergistic antibacterial activity against hospital-associated methicillin-resistant Staphylococcus aureus COL assessed as fractional inhibitory concentration index in presence of sulfamethoxazole after 18 hrs by broth microdilution-based checkerboard titration assay; format: functional

Structure (SMILES) | MIC (Staphylococcus aureus [1]) | MBC (Staphylococcus aureus [2]) | zone of inhibition at 5 µg/disc (Staphylococcus aureus [3]) | MBC (Staphylococcus aureus [4]) | MIC (Staphylococcus aureus [5]) | MBC (Staphylococcus aureus [6]) | FIC (Staphylococcus aureus [7]) | FIC (Staphylococcus aureus [8]) | MIC (Staphylococcus aureus [9]) | MIC (Staphylococcus aureus [10]) | FIC (Staphylococcus aureus [11]) | zone of inhibition at 5 µg/disc (Staphylococcus aureus [12]) | zone of inhibition at 5 µg/disc (Staphylococcus aureus [13]) | IC50 (A549) | fractional inhibitory concentration index (FICI) (Staphylococcus aureus [14]) | MIC (Staphylococcus aureus [15]) | MIC (Staphylococcus aureus [16]) | fractional inhibitory concentration index (FICI) (Staphylococcus aureus [17]) | fractional inhibitory concentration index (FICI) (Staphylococcus aureus [18])
COc1cc(Cc2cnc(N)nc2N)cc(Cl)c1OC | 6.25 µg/mL | 2.5 µg/mL (≈ 8.48 µM) | 18.1 mm | 1.25 µg/mL (≈ 4.24 µM) | 2.5 µg/mL (≈ 8.48 µM) | 10 µg/mL (≈ 33.9 µM) | 0.06 | 0.06 | 5 µg/mL (≈ 17 µM) | 12.5 µg/mL | 0.06 | 15.1 mm | 6 mm | 467 µM | 0.12 | 1.25 µg/mL (≈ 4.24 µM) | 6.25 µg/mL | 0.12 | 0.12
COc1cc(Cc2cnc(N)nc2N)cc(Br)c1OC | 6.25 µg/mL | 1.25 µg/mL (≈ 3.69 µM) | 20.4 mm | 1.25 µg/mL (≈ 3.69 µM) | 1.25 µg/mL (≈ 3.69 µM) | 5 µg/mL (≈ 14.7 µM) | 0.06 | 0.06 | 5 µg/mL (≈ 14.7 µM) | 12.5 µg/mL | 0.06 | 17.4 mm | 6 mm | 321 µM | 0.18 | 1.25 µg/mL (≈ 3.69 µM) | 6.25 µg/mL | 0.12 | 0.12
COc1cc(Cc2cnc(N)nc2N)cc(I)c1OC | 6.25 µg/mL | 1.25 µg/mL (≈ 3.24 µM) | 22.8 mm | 1.25 µg/mL (≈ 3.24 µM) | 1.25 µg/mL (≈ 3.24 µM) | 5 µg/mL (≈ 12.9 µM) | 0.03 | 0.06 | 2.5 µg/mL (≈ 6.47 µM) | 12.5 µg/mL | 0.06 | 21 mm | 6 mm | 266 µM | 0.12 | 1.25 µg/mL (≈ 3.24 µM) | 3.13 µg/mL | 0.09 | 0.12
